Measured values taken from ChEMBL document CHEMBL1143101, “Understanding the cardioprotective effects of flavonols: discovery of relaxant flavonols without antioxidant activity” (J Med Chem, 2008).

Key:
Aorta [1] = test: DPPH scavenging activity in Sprague-Dawley rat thoracic aorta at 100 uM relative to control; assay type: functional
Outline: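 Cell-free DPPH radical scavenging. Flavonol in DMSO mixed 1:1 with 0.1 mM DPPH in methanol, 10 min at room temperature in the dark, absorbance read at 560 nm. Level = (A flavonol/A DPPH) × 100, as % of vehicle.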

Aorta [2] = test: Vascular activity in KPSS precontracted Sprague-Dawley rat thoracic aorta assessed as endothelium dependent relaxation; assay type: functional, tissue-based; parameters: Activity: concentration or dose not given beside the values; conditions: for EC50: Rattus norvegicus, Sprague-Dawley, Thoracic aorta
Aorta [3] = test: Antioxidant activity in Sprague-Dawley rat thoracic aorta assessed as superoxide levels at 10 uM by lucigenin-enhanced chemiluminescence assay relative to control; assay type: functional
Outline: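 Male Sprague-Dawley aortic rings incubated 45 min at 37 °C, pH 7.4, in Krebs-HEPES with DETCA 3 mM (inactivates SOD), NADPH 100 µM and flavonol 10 µM (DMSO 1%). Rings then moved to wells containing lucigenin 50 µM and NADPH 100 µM, and photon emission counted. Counts normalized to dry tissue weight (dried 48 h, 65 °C), expressed as % of vehicle; n = rats.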

Aorta [4] = test: Vasorelaxant activity against U46619-induced contraction in endothelium-denuded Sprague-Dawley rat thoracic aorta; assay type: functional, tissue-based; parameters: Activity: scale not given: the % may be the effect or the level left; conditions: for EC50: Rattus norvegicus, Sprague-Dawley, Thoracic aorta
Aorta [5] = test: Vasorelaxant activity against KCl-induced contraction in endothelium-denuded Sprague-Dawley rat thoracic aorta; assay type: functional, tissue-based; parameters: Activity: scale not given: the % may be the effect or the level left; conditions: for EC50: Rattus norvegicus, Sprague-Dawley, Thoracic aorta
Aorta [6] = test: Effect on acetylcholine-induced vasorelaxation in pyrogallol exposed Sprague-Dawley rat thoracic aorta; assay type: functional, tissue-based; parameters: Activity: scale not given: the % may be the effect or the level left; conditions: for EC50: Rattus norvegicus, Sprague-Dawley, Thoracic aorta
Outline: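 Endothelium-intact male Sprague-Dawley aortic rings in organ baths with nifedipine 30 nM. Pretreated 20 min with pyrogallol 30 µM, alone or with flavonol 30 µM (15% DMSO/85% methanol), or vehicle. Rings precontracted with U46619 1–10 nM to about 50% of the 123 mM KCl response, then cumulative acetylcholine curves run. Relaxation given as % of precontraction; mean ± SEM, n = rats.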

Aorta [7] = test: Vasorelaxant activity against U46619-induced contraction in endothelium-intact Sprague-Dawley rat thoracic aorta; assay type: functional, tissue-based; parameters: Activity: scale not given: the % may be the effect or the level left; conditions: for EC50: Rattus norvegicus, Sprague-Dawley, Thoracic aorta
Aorta [8] = test: Vasorelaxant activity against KCl-induced contraction in endothelium-intact Sprague-Dawley rat thoracic aorta; assay type: functional, tissue-based; parameters: Activity: scale not given: the % may be the effect or the level left; conditions: for EC50: Rattus norvegicus, Sprague-Dawley, Thoracic aorta
Aorta [9] = test: Effect on acetylcholine-induced vasorelaxation in xanthine/xanthine oxidase exposed Sprague-Dawley rat thoracic aorta; assay type: functional, tissue-based; parameters: Activity: scale not given: the % may be the effect or the level left; conditions: for EC50: Rattus norvegicus, Sprague-Dawley, Thoracic aorta
Outline: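 Aortic rings incubated with xanthine oxidase 0.016 U/mL for 30 min, then flavonol 30 µM for 20 min, then xanthine 100 µM for 10 min. Rings then precontracted with U46619 and cumulative acetylcholine concentration-response curves recorded. Relaxation given as % of U46619 precontraction; mean ± SEM, n = rats.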

Structure (SMILES)	Activity (Aorta [1]) [%]	Activity (Aorta [2]) [%]	EC50 (Aorta [2]) [µM]	Activity (Aorta [3]) [%]	Activity (Aorta [4]) [%]	EC50 (Aorta [4]) [µM]	Activity (Aorta [5]) [%]	EC50 (Aorta [5]) [µM]	Activity (Aorta [6]) [%]	EC50 (Aorta [6]) [µM]	Activity (Aorta [7]) [%]	EC50 (Aorta [7]) [µM]	Activity (Aorta [8]) [%]	EC50 (Aorta [8]) [µM]	Activity (Aorta [9]) [%]	EC50 (Aorta [9]) [µM]
O=c1c(O)c(-c2ccc(Cl)cc2)oc2ccccc12	93	37	8.13	100	–	–	–	–	–	–	–	–	–	–	–	–
O=c1c(O)c(-c2ccc(O)c(O)c2)oc2ccccc12	36	102	5.01	27	100	3.02	100	6.31	81	0.0646	101	1.35	100	5.5	84	0.055
O=c1c(O)c(-c2ccc(O)c(C(F)(F)F)c2)oc2ccccc12	26	77	16.6	109	–	–	–	–	–	–	–	–	–	–	–	–
COc1cccc(-c2oc3ccccc3c(=O)c2O)c1	71	79	7.08	74	93	3.72	86	8.91	–	–	101	3.02	87	7.76	–	–
O=c1c(O)c(-c2ccc(O)c(Br)c2)oc2ccccc12	23	100	2.51	96	–	–	–	–	–	–	–	–	–	–	–	–
Cc1cc(-c2oc3ccccc3c(=O)c2O)ccc1O	25	98	4.37	105	–	–	–	–	–	–	–	–	–	–	–	–
COc1ccc(-c2oc3ccccc3c(=O)c2O)cc1	51	16	–	89	–	–	–	–	–	–	–	–	–	–	–	–
O=c1c(O)c(-c2ccc(C(F)(F)F)cc2)oc2ccccc12	90	6	–	85	–	–	–	–	–	–	–	–	–	–	–	–
Cc1cccc(-c2oc3ccccc3c(=O)c2O)c1	80	37	74.1	85	–	–	–	–	–	–	–	–	–	–	–	–
CC(C)(C)c1cc(-c2oc3ccccc3c(=O)c2O)ccc1O	26	38	4.68	108	–	–	–	–	–	–	–	–	–	–	–	–
O=c1c(O)c(-c2ccccc2)oc2ccccc12 [FLAVONOL]	83	91	7.59	70	–	–	–	–	–	–	–	–	–	–	–	–
CC(C)(C)c1ccc(-c2oc3ccccc3c(=O)c2O)cc1	71	10	–	111	–	–	–	–	–	–	–	–	–	–	–	–
O=c1c(O)c(-c2ccc(O)cc2)oc2ccccc12	32	99	4.68	74	102	3.16	92	5.5	–	–	100	1.66	95	5.13	–	–
Cc1ccc(-c2oc3ccccc3c(=O)c2O)cc1	76	13	–	101	–	–	–	–	–	–	–	–	–	–	–	–
O=c1c(O)c(-c2cccc(Cl)c2)oc2ccccc12	87	53	6.76	75	–	–	–	–	–	–	–	–	–	–	–	–
COc1cc(-c2oc3ccccc3c(=O)c2O)ccc1O	24	98	4.47	106	100	1.66	93	5.62	42	0.275	101	0.871	100	4.79	62	0.0891
O=c1c(O)c(-c2cccc(O)c2)oc2ccccc12	87	98	3.24	78	–	–	–	–	–	–	–	–	–	–	–	–
O=c1c(O)c(-c2cccc(C(F)(F)F)c2)oc2ccccc12	89	23	115	80	–	–	–	–	–	–	–	–	–	–	–	–
